Our source for the Activity values is ChEMBL document CHEMBL1817556, “Substituted lactam and cyclic azahemiacetals modulate Pseudomonas aeruginosa quorum sensing” (Bioorg Med Chem, 2011).

Structures are written as SMILES.

The target of assay [1] is 3-(3-hydroxydecanoyloxy)decanoate synthase (Pseudomonas aeruginosa (strain ATCC 15692 / PAO1 / 1C / PRS 101 / LMG12228)) (UniProt Q51559). Description: Modulation of Pseudomonas aeruginosa lacZ-fused rhlA expressed in Escherichia coli DH5alpha co-expressing Ptac-rhlR assessed as C4-AHL-induced effect at 0.17 mM after 4 hrs by beta-galactosidase assay relative to control. An outline of the steps:
(§1)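 rhl reporter: E. coli DH5α carrying pECP61.5 (Ptac-rhlR, PrhlA-lacZ) was grown overnight in LB with ampicillin (100 μg/ml) only, then diluted to OD600 0.150. It was induced with 1 mM IPTG, and 2 μM C4-HSL plus compound or DMSO were added at OD600 1.0. Cultures were shaken 4 h at 37 °C. β-Galactosidase activity was read in Miller units as % of the solvent sample. Triplicates per biological replicate, at least two repeats; paired two-tailed t-test.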

The target in assay [2] is T1, Acyl-homoserine-lactone synthase (Pseudomonas aeruginosa (strain ATCC 15692 / PAO1 / 1C / PRS 101 / LMG12228)) (UniProt P33883).
T1 sequence (whole entry): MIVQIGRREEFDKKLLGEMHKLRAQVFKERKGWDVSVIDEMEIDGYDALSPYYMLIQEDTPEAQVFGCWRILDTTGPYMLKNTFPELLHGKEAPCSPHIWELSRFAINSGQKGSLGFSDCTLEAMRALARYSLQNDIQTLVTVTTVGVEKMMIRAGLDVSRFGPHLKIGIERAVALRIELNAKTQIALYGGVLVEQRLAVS
Description: Modulation of Pseudomonas aeruginosa lacZ-fused lasI expressed in Escherichia coli DH5alpha co-expressing pBAD-lasR assessed as 3-oxo-C12-AHL-induced effect at 0.17 mM after 3 hrs by beta-galactosidase assay relative to control. An outline of the steps: (§2)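 E. coli DH5α carrying pSC11 (PlasI-lacZ translational fusion) and pJN105L (PBAD-lasR) was grown overnight in LB with ampicillin (100 μg/ml) and gentamicin (15 μg/ml), then diluted to OD600 0.150. Arabinose (0.2% w/v), 3-oxo-C12-AHL (2 μM) and test compound or DMSO were added. Cultures were shaken 3 h at 37 °C. β-Galactosidase activity was read in Miller units and expressed as % of the solvent sample. Triplicates per biological replicate, repeated at least twice; paired two-tailed t-test.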

The target of assay [3] is T1, Acyl-homoserine-lactone synthase (Pseudomonas aeruginosa (strain ATCC 15692 / PAO1 / 1C / PRS 101 / LMG12228)). Put plainly: Modulation of Pseudomonas aeruginosa lacZ-fused lasI expressed in Escherichia coli DH5alpha co-expressing pBAD-lasR assessed as 3-oxo-C12-AHL-induced effect at 0.66 mM after 3 hrs by beta-galactosidase assay relative to control. An outline of the steps:
as §2

Assay [4] deals with 3-(3-hydroxydecanoyloxy)decanoate synthase (Pseudomonas aeruginosa (strain ATCC 15692 / PAO1 / 1C / PRS 101 / LMG12228)) (UniProt Q51559). Put plainly: Modulation of Pseudomonas aeruginosa lacZ-fused rhlA expressed in Escherichia coli DH5alpha co-expressing Ptac-rhlR assessed as C4-AHL-induced effect at 0.50 mM after 4 hrs by beta-galactosidase assay relative to control. Summed up: as §1

Assay [5] shares this target. Put plainly: Modulation of Pseudomonas aeruginosa lacZ-fused rhlA expressed in Escherichia coli DH5alpha co-expressing Ptac-rhlR assessed as C4-AHL-induced effect at 0.66 mM after 4 hrs by beta-galactosidase assay relative to control. An outline of the steps:
(§3)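 E. coli DH5α carrying pECP61.5 (Ptac-rhlR, PrhlA-lacZ), grown overnight in LB with ampicillin 100 μg/ml and diluted to OD600 0.150. At OD600 1.0, 1 mM IPTG, 2 μM C4-HSL and compound or DMSO were added. Cultures were shaken 4 h at 37 °C, then β-galactosidase was read in Miller units. Activity is % of solvent sample, from triplicates per biological replicate, with at least two repeats.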

In assay [6] the target is T1, Acyl-homoserine-lactone synthase (Pseudomonas aeruginosa (strain ATCC 15692 / PAO1 / 1C / PRS 101 / LMG12228)). Description: Modulation of Pseudomonas aeruginosa lacZ-fused lasI expressed in Escherichia coli DH5alpha co-expressing pBAD-lasR assessed as 3-oxo-C12-AHL-induced effect at 0.50 mM after 3 hrs by beta-galactosidase assay relative to control. Summed up: as §2

For assay [7], the target named is 3-(3-hydroxydecanoyloxy)decanoate synthase (Pseudomonas aeruginosa (strain ATCC 15692 / PAO1 / 1C / PRS 101 / LMG12228)) (UniProt Q51559). Description: Modulation of Pseudomonas aeruginosa lacZ-fused rhlA expressed in Escherichia coli DH5alpha co-expressing Ptac-rhlR assessed as C4-AHL-induced effect at 0.33 mM after 4 hrs by beta-galactosidase assay relative to control. Summed up:
as §1

Assay [8] deals with T1, Acyl-homoserine-lactone synthase (Pseudomonas aeruginosa (strain ATCC 15692 / PAO1 / 1C / PRS 101 / LMG12228)). Description: Modulation of Pseudomonas aeruginosa lacZ-fused lasI expressed in Escherichia coli DH5alpha co-expressing pBAD-lasR assessed as 3-oxo-C12-AHL-induced effect at 0.33 mM after 3 hrs by beta-galactosidase assay relative to control. Summed up:
as §2

Assay [9] deals with 3-(3-hydroxydecanoyloxy)decanoate synthase (Pseudomonas aeruginosa (strain ATCC 15692 / PAO1 / 1C / PRS 101 / LMG12228)) (UniProt Q51559). Description: Modulation of Pseudomonas aeruginosa lacZ-fused rhlA expressed in Escherichia coli DH5alpha co-expressing Ptac-rhlR assessed as C4-AHL-induced effect at 0.20 mM after 4 hrs by beta-galactosidase assay relative to control. An outline of the steps:
as §1

Assay [10] deals with T1, Acyl-homoserine-lactone synthase (Pseudomonas aeruginosa (strain ATCC 15692 / PAO1 / 1C / PRS 101 / LMG12228)). Put plainly: Modulation of Pseudomonas aeruginosa lacZ-fused lasI expressed in Escherichia coli DH5alpha co-expressing pBAD-lasR assessed as 3-oxo-C12-AHL-induced effect at 0.60 mM after 3 hrs by beta-galactosidase assay relative to control. An outline of the steps: as §2

For assay [11] the target is unchanged. Put plainly: Modulation of Pseudomonas aeruginosa lacZ-fused lasI expressed in Escherichia coli DH5alpha co-expressing pBAD-lasR assessed as 3-oxo-C12-AHL-induced effect at 0.80 mM after 3 hrs by beta-galactosidase assay relative to control. An outline of the steps: as §2
Assay [12] concerns the target 3-(3-hydroxydecanoyloxy)decanoate synthase (Pseudomonas aeruginosa (strain ATCC 15692 / PAO1 / 1C / PRS 101 / LMG12228)) (UniProt Q51559). Put plainly: Modulation of Pseudomonas aeruginosa lacZ-fused rhlA expressed in Escherichia coli DH5alpha co-expressing Ptac-rhlR assessed as C4-AHL-induced effect at 0.40 mM after 4 hrs by beta-galactosidase assay relative to control. Summed up: as §1

Assay [13] has the same target. Put plainly: Modulation of Pseudomonas aeruginosa lacZ-fused rhlA expressed in Escherichia coli DH5alpha co-expressing Ptac-rhlR assessed as C4-AHL-induced effect at 0.80 mM after 4 hrs by beta-galactosidase assay relative to control. Summed up:
as §3

Assay [14] deals with T1, Acyl-homoserine-lactone synthase (Pseudomonas aeruginosa (strain ATCC 15692 / PAO1 / 1C / PRS 101 / LMG12228)). Put plainly: Modulation of Pseudomonas aeruginosa lacZ-fused lasI expressed in Escherichia coli DH5alpha co-expressing pBAD-lasR assessed as 3-oxo-C12-AHL-induced effect at 0.20 mM after 3 hrs by beta-galactosidase assay relative to control. An outline of the steps:
as §2

Assay [15] concerns the target 3-(3-hydroxydecanoyloxy)decanoate synthase (Pseudomonas aeruginosa (strain ATCC 15692 / PAO1 / 1C / PRS 101 / LMG12228)) (UniProt Q51559). Description: Modulation of Pseudomonas aeruginosa lacZ-fused rhlA expressed in Escherichia coli DH5alpha co-expressing Ptac-rhlR assessed as C4-AHL-induced effect at 0.60 mM after 4 hrs by beta-galactosidase assay relative to control. An outline of the steps: as §3

Assay [16] addresses T1, Acyl-homoserine-lactone synthase (Pseudomonas aeruginosa (strain ATCC 15692 / PAO1 / 1C / PRS 101 / LMG12228)). Put plainly: Modulation of Pseudomonas aeruginosa lacZ-fused lasI expressed in Escherichia coli DH5alpha co-expressing pBAD-lasR assessed as 3-oxo-C12-AHL-induced effect at 0.40 mM after 3 hrs by beta-galactosidase assay relative to control. An outline of the steps:
as §2

Assay [17] has the same target. Description: Modulation of Pseudomonas aeruginosa lacZ-fused lasI expressed in Escherichia coli DH5alpha co-expressing pBAD-lasR assessed as 3-oxo-C12-AHL-induced effect at 0.70 mM after 3 hrs by beta-galactosidase assay relative to control. An outline of the steps: as §2
Assay [18] addresses 3-(3-hydroxydecanoyloxy)decanoate synthase (Pseudomonas aeruginosa (strain ATCC 15692 / PAO1 / 1C / PRS 101 / LMG12228)) (UniProt Q51559). Put plainly: Modulation of Pseudomonas aeruginosa lacZ-fused rhlA expressed in Escherichia coli DH5alpha co-expressing Ptac-rhlR assessed as C4-AHL-induced effect at 0.93 mM after 4 hrs by beta-galactosidase assay relative to control. An outline of the steps: as §3

For assay [19] the target is unchanged. Description: Modulation of Pseudomonas aeruginosa lacZ-fused rhlA expressed in Escherichia coli DH5alpha co-expressing Ptac-rhlR assessed as C4-AHL-induced effect at 0.70 mM after 4 hrs by beta-galactosidase assay relative to control. Summed up:
as §3

In assay [20] the target is T1, Acyl-homoserine-lactone synthase (Pseudomonas aeruginosa (strain ATCC 15692 / PAO1 / 1C / PRS 101 / LMG12228)). Description: Modulation of Pseudomonas aeruginosa lacZ-fused lasI expressed in Escherichia coli DH5alpha co-expressing pBAD-lasR assessed as 3-oxo-C12-AHL-induced effect at 0.93 mM after 3 hrs by beta-galactosidase assay relative to control. Summed up:
as §2

Assay [21] has the same target. Put plainly: Modulation of Pseudomonas aeruginosa lacZ-fused lasI expressed in Escherichia coli DH5alpha co-expressing pBAD-lasR assessed as 3-oxo-C12-AHL-induced effect at 0.23 mM after 3 hrs by beta-galactosidase assay relative to control. An outline of the steps:
as §2

The target in assay [22] is 3-(3-hydroxydecanoyloxy)decanoate synthase (Pseudomonas aeruginosa (strain ATCC 15692 / PAO1 / 1C / PRS 101 / LMG12228)) (UniProt Q51559). Description: Modulation of Pseudomonas aeruginosa lacZ-fused rhlA expressed in Escherichia coli DH5alpha co-expressing Ptac-rhlR assessed as C4-AHL-induced effect at 0.47 mM after 4 hrs by beta-galactosidase assay relative to control. An outline of the steps:
as §1

Assay [23] shares this target. Description: Modulation of Pseudomonas aeruginosa lacZ-fused rhlA expressed in Escherichia coli DH5alpha co-expressing Ptac-rhlR assessed as C4-AHL-induced effect at 0.23 mM after 4 hrs by beta-galactosidase assay relative to control. An outline of the steps:
as §1

Assay [24] addresses T1, Acyl-homoserine-lactone synthase (Pseudomonas aeruginosa (strain ATCC 15692 / PAO1 / 1C / PRS 101 / LMG12228)). Put plainly: Modulation of Pseudomonas aeruginosa lacZ-fused lasI expressed in Escherichia coli DH5alpha co-expressing pBAD-lasR assessed as 3-oxo-C12-AHL-induced effect at 0.47 mM after 3 hrs by beta-galactosidase assay relative to control. Summed up:
as §2

`CCCCCCCCCCCCSC[C@@H]1CCC(O)N1` (mixture of isomers): the Activity was 98% in assay [1]; 72% in assay [2]; 34% in assay [3]; 91% in [4]; 96% in assay [5]; 45% in assay [6]. Moreover, the Activity in assay [7] is 93%; in assay [8] it was 56%.
`CCCCCCSC[C@H]1NC(O)[C@H](O)[C@@H]1O` (mixture of isomers): the Activity in [9] was 94%; in assay [10], 51%; in [11], 42%; in [12], 105%; in assay [13] it was 116%; in [14], 84%. Moreover, the Activity came to 109% in [15] and 68% in assay [16].
Consider `CCCCCCSC[C@@H]1CCC(=O)N1`, for which the Activity worked out at 74% in assay [17]; 145% in assay [18]; 130% in assay [19]; 61% in assay [20]; 106% in assay [21]; 126% in assay [22]. Further, the values for the Activity in assay [23] and in assay [24] were 126% and 87%, respectively.
